Each structure is given as a SMILES string.

For one series, the system named is Trypanosoma cruzi. Nature of the series: Antitrypanosomal activity against Trypanosoma cruzi Tulahuen amastigotes in mouse 3T3 cells by beta-galactosidase reporter gene assay. The following applies: NIH3T3. It counts as functional, organism-based. In outline:
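Tulahuen strain (TCII lineage) grown as intracellular amastigotes in murine 3T3 fibroblasts in 96-well plates. EC50 determined from triplicate screens. Standard errors within assays stayed below 15%.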
(In general: Reporter assays use an easily measured gene product as a stand-in for the process of interest.)

A short description of series [1]: Toxicity against mouse 3T3 cells by resazurin assay. The following applies: NIH3T3 cells. Type of series: cell-based. In outline:
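Murine 3T3 fibroblasts screened separately from the parasites. Host-cell growth was quantified by resazurin read-out and EC50 determined.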
In general terms: The colour change of resazurin is a common sign of viable cells or microbes.

For orientation: EC50 means the concentration needed to bring the measured effect to its halfway point. Consider `N#Cc1ccc(NCc2cncn2Cc2ccc(-c3ccccc3)cc2)cc1-c1ccccc1`, for which the EC50 in the series with Trypanosoma cruzi is 1.3 nM; in series [1], greater than 1000 nM.

On to `Cc1cccc(-c2cccc(NCc3cncn3Cc3ccccc3)c2)c1C`, for which the EC50 in the series on Trypanosoma cruzi was 260 nM; in series [1] it was greater than 1000 nM.

With `COC(=O)c1ccc(NCc2cncn2Cc2ccc([N+](=O)[O-])cc2)cc1-c1ccccc1`, the EC50 with Trypanosoma cruzi is 100 nM; in series [1] it was greater than 10000 nM.

In the case of `CC(=O)c1ccc(NCc2cncn2Cc2ccc(-c3ccccc3)cc2)cc1-c1ccccc1`, the results for the EC50 (in the series on Trypanosoma cruzi; in series [1]) were 40 nM and greater than 10000 nM, respectively.

On to `Nc1cc(-c2ccccc2)ccc1Cn1cncc1CNc1ccc(-c2cncs2)c(-c2ccccc2)c1`, for which the EC50 with Trypanosoma cruzi was 10 nM; in series [1], greater than 1000 nM.

Turning to `Cc1ccccc1-c1ccc(Cn2cncc2CNc2ccc(-c3nc4ccccc4s3)c(-c3ccccc3)c2)cc1`, the results for the EC50 (in the series on Trypanosoma cruzi; in series [1]) were 120 nM and greater than 1000 nM, respectively.

Take `c1ccc(Cn2cncc2CNc2cccc(-c3ccncc3)c2)cc1`: the EC50 in the series on Trypanosoma cruzi is 510 nM; in series [1], greater than 1000 nM.

On to `c1ccc(-c2ccc(Cn3cncc3CNc3ccc(-c4noc5ccccc45)c(-c4ccccc4)c3)cc2)cc1`, for which the EC50 in the series on Trypanosoma cruzi was 10 nM; in series [1], greater than 10000 nM.

`COc1ccc(NCc2cncn2Cc2ccc(-c3ccccc3)cc2N)cc1-c1ccccc1`: the EC50 with Trypanosoma cruzi was 0.8 nM; in series [1] it was greater than 1000 nM.

In the case of `CS(=O)(=O)c1ccc(Cn2cncc2CNc2ccc(-c3nc4ccccc4s3)c(-c3ccccc3)c2)cc1`, the EC50 (in the series with Trypanosoma cruzi; in series [1]) was greater than 1000 nM in each case.

`CCC(=O)c1ccc(NCc2cncn2Cc2ccc(-c3ccccc3)cc2)cc1-c1ccccc1`: the EC50 is 40 nM with Trypanosoma cruzi and greater than 10000 nM in series [1].

Regarding `CN(C)c1ccc(NCc2cncn2Cc2ccc(-c3ccccc3)cc2)cc1-c1ccccc1`, the EC50 in the series with Trypanosoma cruzi was 20 nM; in series [1] it was greater than 1000 nM.

On to `CCc1ccc(Cn2cncc2CNc2ccc(-c3nc4ccccc4s3)c(-c3ccccc3)c2)cc1`, for which the EC50 in the series with Trypanosoma cruzi is 110 nM; in series [1], greater than 1000 nM.

For `CC(C)c1ccc(Cn2cncc2CNc2ccc(-c3nc4ccccc4s3)c(-c3ccccc3)c2)cc1`, the EC50 with Trypanosoma cruzi is 540 nM; in series [1], greater than 1000 nM.

As for `COC(=O)c1ccc(NCc2cncn2Cc2cccc(F)c2)cc1-c1ccccc1`, the EC50 with Trypanosoma cruzi was 150 nM; in series [1], greater than 1000 nM.

Turning to `Clc1ccc(Cn2cncc2CNc2cccc(-c3ccccc3)c2)cc1`, the EC50 came to 80 nM with Trypanosoma cruzi and 10000 nM in series [1].

As to `COC(=O)c1ccc(NCc2cncn2Cc2ccc(C)cc2)cc1-c1ccccc1`, the EC50 in the series with Trypanosoma cruzi turned out to be 5 nM; in series [1], 50000 nM.

Consider `c1ccc(-c2ccc(Cn3cncc3CNc3cccc(-c4ccccc4)c3)cc2)cc1`, for which the concentration giving a half-maximal response (EC50) with Trypanosoma cruzi was determined as 10 nM; in series [1], 10000 nM.

In the case of `c1ccc(-c2ccc(Cn3cncc3CNc3ccc(-c4ccc[nH]4)c(-c4ccccc4)c3)cc2)cc1`, the EC50 is 100 nM in the series with Trypanosoma cruzi and greater than 10000 nM in series [1].

Turning to `CC(C)OC(=O)c1ccc(NCc2cncn2Cc2ccc(-c3ccccc3)cc2)cc1-c1ccccc1`, the concentration giving a half-maximal response (EC50) in the series with Trypanosoma cruzi is 50 nM; in series [1], greater than 10000 nM.

With `COC(=O)c1ccc(NCc2cncn2Cc2ccccc2N)cc1-c1ccccc1`, the results for the EC50 (in the series on Trypanosoma cruzi; in series [1]) were 5 nM and 25000 nM, respectively.

Regarding `COC(=O)c1ccc(NCc2cncn2Cc2ccccc2[N+](=O)[O-])cc1-c1ccccc1`, the values for the EC50 (in the series with Trypanosoma cruzi; in series [1]) were 100 nM and 10000 nM, respectively.

Turning to `c1ccc(-c2ccc(Cn3cncc3CNc3ccc(-c4cncs4)c(-c4ccccc4)c3)cc2)cc1`, the EC50 is 9 nM in the series on Trypanosoma cruzi and greater than 1000 nM in series [1].

On to `COC(=O)c1ccc(NCc2cncn2Cc2cccc(Cl)c2)cc1-c1ccccc1`, for which the 50% effective concentration (EC50) with Trypanosoma cruzi is 20 nM; in series [1], greater than 10000 nM.

`COC(=O)c1ccc(NCc2cncn2Cc2cccc(N)c2)cc1-c1ccccc1`: the EC50 was 130 nM with Trypanosoma cruzi and greater than 10000 nM in series [1].

Take `COC(=O)c1ccc(NCc2cncn2Cc2ccc(F)cc2F)cc1-c1ccccc1`: the EC50 was 21 nM with Trypanosoma cruzi and greater than 1000 nM in series [1].

Take `c1ccc(-c2ccc(Cn3cncc3CNc3ccc(-c4nc5ccccc5o4)c(-c4ccccc4)c3)cc2)cc1`: the EC50 in the series with Trypanosoma cruzi was 100 nM; in series [1], greater than 10000 nM.

In the case of `c1ccc(-c2ccc(Cn3cncc3CNc3ccc(-c4ccccc4)cc3)cc2)cc1`, the EC50 in the series with Trypanosoma cruzi is 200 nM; in series [1], greater than 10000 nM.

Take `COC(=O)c1ccc(NCc2cncn2Cc2cccc([N+](=O)[O-])c2)cc1-c1ccccc1`: the EC50 is 30 nM in the series with Trypanosoma cruzi and greater than 10000 nM in series [1].

For the molecule `COC(=O)c1ccc(NCc2cncn2Cc2ccc(C#N)cc2)cc1-c1ccccc1`, the EC50 in the series with Trypanosoma cruzi is 25 nM; in series [1], greater than 10000 nM.

Regarding `Clc1ccc(Cn2cncc2CNc2ccc(-c3nc4ccccc4s3)c(-c3ccccc3)c2)cc1`, the results for the EC50 (in the series with Trypanosoma cruzi; in series [1]) were 250 nM and greater than 1000 nM, respectively.

Regarding `COC(=O)c1ccc(NCc2cncn2Cc2ccc(-c3ccccc3)cc2)cc1-c1ccccc1`, the EC50 in the series on Trypanosoma cruzi is 0.5 nM; in series [1], greater than 1000 nM.

Consider `CCCC(=O)c1ccc(NCc2cncn2Cc2ccc(-c3ccccc3)cc2)cc1-c1ccccc1`, for which the EC50 with Trypanosoma cruzi is 40 nM; in series [1], greater than 10000 nM.

On to `COC(=O)c1ccc(NCc2cncn2Cc2cccc(Br)c2)cc1-c1ccccc1`, for which the EC50 in the series with Trypanosoma cruzi was 20 nM; in series [1], greater than 10000 nM.

With `Cc1ccc(Cn2cncc2CNc2cccc(-c3ccccc3)c2)cc1`, the EC50 in the series with Trypanosoma cruzi was 100 nM; in series [1], 10000 nM.

For the molecule `Fc1ccc(Cn2cncc2CNc2ccc(-c3nc4ccccc4s3)c(-c3ccccc3)c2)c(F)c1`, the EC50 with Trypanosoma cruzi is 420 nM; in series [1] it was greater than 1000 nM.

Turning to `Cc1ccccc1-c1cc(NCc2cncn2Cc2ccc(-c3ccccc3)cc2)ccc1-c1nc2ccccc2s1`, the EC50 in the series with Trypanosoma cruzi is 31 nM; in series [1], greater than 1000 nM.

As to `COC(=O)c1ccc(NCc2cncn2Cc2ccccc2C)cc1-c1ccccc1`, the values for the EC50 (in the series on Trypanosoma cruzi; in series [1]) were 1000 nM and 10000 nM, respectively.

Turning to `COC(=O)c1ccc(NCc2cncn2Cc2cccc(C)c2)cc1-c1ccccc1`, the results for the EC50 (in the series on Trypanosoma cruzi; in series [1]) were 20 nM and greater than 10000 nM, respectively.

With `COC(=O)c1ccc(NCc2cncn2Cc2ccc(OC)cc2)cc1-c1ccccc1`, in the series with Trypanosoma cruzi, the EC50 stood at 25 nM.

Consider `COC(=O)c1ccc(NCc2cncn2Cc2ccccc2Cl)cc1-c1ccccc1`, for which the results for the 50% effective concentration (EC50) (in the series on Trypanosoma cruzi; in series [1]) were 100 nM and 10000 nM, respectively.

`COC(=O)c1ccc(NCc2cncn2Cc2ccccc2C#N)cc1-c1ccccc1`: the EC50 is 200 nM with Trypanosoma cruzi and 25000 nM in series [1].

Take `COc1ccc(NCc2cncn2Cc2ccc(-c3ccccc3)cc2)cc1-c1ccccc1`: the EC50 was 7 nM with Trypanosoma cruzi and greater than 1000 nM in series [1].

Consider `c1ccc(-c2ccc(Cn3cncc3CNc3ccccc3-c3ccccc3)cc2)cc1`, for which the EC50 is 80 nM in the series on Trypanosoma cruzi and greater than 10000 nM in series [1].

In the case of `COC(=O)c1ccc(NCc2cncn2Cc2ccccc2)cc1-c1ccccc1`, the EC50 in the series with Trypanosoma cruzi was 80 nM; in series [1], greater than 1000 nM.

Regarding `CC(C)c1cccc(NCc2cncn2Cc2ccccc2)c1`, the EC50 (with Trypanosoma cruzi; in series [1]) was greater than 1000 nM in each case.

In the case of `Cc1ccccc1-c1cccc(NCc2cncn2Cc2ccccc2)c1`, the EC50 with Trypanosoma cruzi is 230 nM; in series [1], greater than 1000 nM.

As to `CNC(=O)c1ccc(NCc2cncn2Cc2ccc(-c3ccccc3)cc2)cc1-c1ccccc1`, the concentration for a half-maximal effect (EC50) in the series with Trypanosoma cruzi was 2.4 nM; in series [1], greater than 1000 nM.

For the origin of these results see ChEMBL document CHEMBL1136968, “Structurally simple inhibitors of lanosterol 14alpha-demethylase are efficacious in a rodent model of acute Chagas disease” (J Med Chem, 2009).
